Our source for the Tm and folding enthalpy values is the array DNA melting data of Ke et al. (doi:10.1101/2024.01.08.574731).

Data set [1] in a line: melting temperature; fluorescence melt of hairpins on a sequencing array, two-state fit, raised by 9.35 °C to match UV melts. As to conditions: sodium 0.088 M. The method, boiled down: (§1)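 With Cy3 and quencher oligos annealed, library hairpins on a sequenced MiSeq flow cell were imaged for Cy3 fluorescence in 50 mM Na-HEPES pH 8.0, 25 mM NaCl, in 2.5 °C steps up to 60 °C. Melting temperature and folding enthalpy were derived from bootstrapped two-state fits of signals normalised to pre-quench Cy3 and to control constructs. Four replicates were combined by inverse variance, with fitted temperatures raised by 9.35 °C to match UV melts.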

Data set [2] can be described thus: folding enthalpy; higher = less favourable; fluorescence melt of hairpins on a sequencing array, two-state fit. As to conditions: sodium 0.088 M. The method, boiled down: as §1

For the sequence GATCGCGATTGCGATC ((((((....)))))), the Tm in data set [1] turned out to be 68.7 °C. In data set [2], the folding enthalpy is -34.2 kcal/mol.

Take GTGTAGACGAAAGTCCAC (((..(((....)))))): the Tm in data set [1] is 42.8 °C. In addition, the folding enthalpy in data set [2] was -20.6 kcal/mol.

For GCACCTCGAAAGAGTTGC (((.(((....))).))), the Tm in data set [1] was 48.6 °C. In addition, the folding enthalpy in data set [2] is -28.1 kcal/mol.

Consider GCTGCGCGAAAGCGTCGC ((..(((....)))..)), for which, in data set [1], the Tm stood at 51.4 °C. In data set [2], the folding enthalpy was -15.2 kcal/mol.

Consider GCTGGCGAAAGCCGGAGC ((((((....)))..))), for which, in data set [1], the Tm worked out at 56.4 °C. For the same sequence, the folding enthalpy in data set [2] is -11.4 kcal/mol.

As to GCCACGGGAAACCATGGC ((((.((....)).)))), in data set [1], the Tm was found to be 48.6 °C. In addition, in data set [2], the folding enthalpy is -47.8 kcal/mol.

Take GTGAAGAAATTCAC (((((....))))): the Tm in data set [1] amounted to 38.3 °C. The folding enthalpy in data set [2] was -18.8 kcal/mol.

With GAATGCGAAAGCATATTC ((((((....)))..))), the Tm in data set [1] turned out to be 33 °C. For the same sequence, in data set [2], the folding enthalpy is -11.6 kcal/mol.

As for GTGAGCGAAAGCTCGCAC ((((((....)))..))), in data set [1], the Tm came out at 55.1 °C. For the same sequence, the folding enthalpy in data set [2] is -11.7 kcal/mol.

For GGTCCCGAAAGGGGCACC ((((((....)))..))), the Tm in data set [1] turned out to be 50.7 °C. Moreover, the folding enthalpy in data set [2] is -11.3 kcal/mol.

For GAACGTGGAAACACGTTC (((((((....))))))), in data set [1], the Tm is 66.3 °C. In addition, in data set [2], the folding enthalpy is -31.6 kcal/mol.

For the sequence “ATCAGTGAGAAATCACTGAA ....................”, the Tm in data set [1] was 46.2 °C. Besides, the folding enthalpy in data set [2] is -14.1 kcal/mol.

For GCGACGTTTCGC ((((....)))), the Tm in data set [1] amounted to 47.8 °C. Also, in data set [2], the folding enthalpy is -17.9 kcal/mol.

Consider GATCCGTCACCGGATC ((((((....)))))), for which the Tm in data set [1] stood at 57.2 °C. In addition, in data set [2], the folding enthalpy is -41.6 kcal/mol.

For the sequence GATGCGGGAAACTGCATC (((((.(....).))))), in data set [1], the Tm was 54.7 °C. The folding enthalpy in data set [2] was -42.6 kcal/mol.

For GTCCAACGAAAGTTTGAC (((.(((....))).))), the Tm in data set [1] is 42 °C. The folding enthalpy in data set [2] is -27.7 kcal/mol.

Consider GTCGTCGCGAAAGCGGAC (((..(((....)))))), for which the Tm in data set [1] was found to be 46.5 °C. Also, the folding enthalpy in data set [2] was -10.6 kcal/mol.

GGATAGCGAAAGCTGTCC (((.(((....))).))): the Tm in data set [1] is 59.3 °C. Moreover, the folding enthalpy in data set [2] is -42.1 kcal/mol.

Turning to GGAGACGAAAGTCATCC ((((((....))).))), the Tm in data set [1] turned out to be 45.5 °C. Besides, the folding enthalpy in data set [2] is -17.3 kcal/mol.

Take GATCAAGAGATTGATC ((((((....)))))): the Tm in data set [1] is 41.8 °C. In addition, the folding enthalpy in data set [2] is -29.5 kcal/mol.

Take GGTAAGGGAAACCTTATC (.(((((....))))).): the Tm in data set [1] was found to be 38.1 °C. Also, in data set [2], the folding enthalpy was -25.6 kcal/mol.

With GGTAATGGAAACATTGCC ((.((((....)))).)), the Tm in data set [1] worked out at 46.7 °C. The folding enthalpy in data set [2] is -29.2 kcal/mol.

As for GCTGAGCGAAAGCTTAGC (((.(((....))).))), the Tm in data set [1] was 57.4 °C. Further, the folding enthalpy in data set [2] is -50.4 kcal/mol.

For the sequence GCTCATCGAAAGATCAGC (((.(((....))).))), the Tm in data set [1] was determined as 34.7 °C. For the same sequence, the folding enthalpy in data set [2] was -29.6 kcal/mol.

With GCACCACGAAAGTGCTGC (((.(((....))).))), the Tm in data set [1] turned out to be 50.5 °C. In addition, the folding enthalpy in data set [2] is -25.2 kcal/mol.

In the case of GTAAGCGAAAGCTCGTAC ((((((....)))..))), the Tm in data set [1] turned out to be 24.2 °C. Moreover, in data set [2], the folding enthalpy was -8.1 kcal/mol.

Consider GAAAGCGAAAGCTGTTTC ((((((....)))..))), for which the Tm in data set [1] turned out to be 32 °C. In addition, the folding enthalpy in data set [2] is -9.68 kcal/mol.

As for GCCTAGCGAAAGCACGGC (((..((....))..))), the Tm in data set [1] amounted to 54.9 °C. In data set [2], the folding enthalpy was -20.3 kcal/mol.

Take GAAGACCGAAAGGTATTC (((.(((....))).))): the Tm in data set [1] turned out to be 50.8 °C. In addition, the folding enthalpy in data set [2] was -32.5 kcal/mol.

Consider GCCTAGCGAAAGCATGGC (((..((....))..))), for which the Tm in data set [1] is 61.2 °C. Further, the folding enthalpy in data set [2] is -30.7 kcal/mol.

GAGAAGGGAAACCTTTTC ((.((((....)))).)): the Tm in data set [1] came out at 28.8 °C. Also, the folding enthalpy in data set [2] was -28.4 kcal/mol.

As for GATGCCGAAAGGCCAATC ((((((....)))..))), in data set [1], the Tm is 29.4 °C. For the same sequence, in data set [2], the folding enthalpy is -8.85 kcal/mol.

On to GACCGCGGAAACGTGGTC ((((.((....)).)))), for which the Tm in data set [1] came out at 62.8 °C. The folding enthalpy in data set [2] is -44.8 kcal/mol.

On to GGTTTGGGAAACCGAATC (.((.((....)).)).), for which the Tm in data set [1] worked out at 35.3 °C. The folding enthalpy in data set [2] is -20.2 kcal/mol.

As to GCTCGGCGAAAGCCAGGC ((..(((....)))..)), in data set [1], the Tm stood at 58.8 °C. For the same sequence, the folding enthalpy in data set [2] was -12.6 kcal/mol.

Consider CGCGGAGCGGTCCGCG ((((((....)))))), for which the Tm in data set [1] was determined as 50.5 °C. The folding enthalpy in data set [2] is -15.8 kcal/mol.

As to GACCACCGAAAGGTGTC (((.(((....)))))), in data set [1], the Tm came out at 47.5 °C. Moreover, the folding enthalpy in data set [2] is -12.7 kcal/mol.
